Test results published in ChEMBL document CHEMBL1150790, “Biochemical characterization of PER-2 and genetic environment of blaPER-2” (Antimicrob Agents Chemother, 2007).
In brackets after ≈: the same amount, converted by molar mass.

What was measured:
Citrobacter freundii = test: Antimicrobial activity against Citrobacter freundii 33587 isolate by agar dilution method; format: functional
Outline: (§1)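 MICs were determined by agar dilution following CLSI guidelines, with inoculum applied by a Steers multipoint inoculator.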

Escherichia coli [1] = test: Antimicrobial activity against Escherichia coli CAG12177 by agar dilution method; format: functional; outline: as §1
Escherichia coli [2] = test: Antimicrobial activity against Escherichia coli 33587-TC9 by agar dilution method; format: functional; outline: as §1
[3] = biological target: T1, PER-2 beta-lactamase (Citrobacter freundii) (UniProt A2RP81); test: Ratio of Kcat to Km of Citrobacter freundii PER2 beta lactamase relative to cephalothin
T1 sequence (whole entry): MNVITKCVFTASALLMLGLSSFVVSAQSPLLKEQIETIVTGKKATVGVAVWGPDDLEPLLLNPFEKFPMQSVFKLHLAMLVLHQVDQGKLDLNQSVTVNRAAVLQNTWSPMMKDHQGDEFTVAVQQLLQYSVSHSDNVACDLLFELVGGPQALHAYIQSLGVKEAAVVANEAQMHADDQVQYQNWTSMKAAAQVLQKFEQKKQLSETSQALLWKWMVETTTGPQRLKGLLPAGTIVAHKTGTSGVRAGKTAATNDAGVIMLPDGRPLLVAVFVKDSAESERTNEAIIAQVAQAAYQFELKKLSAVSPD
Outline: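 Purified recombinant PER-2 (E. coli BL21(DE3) expression, Q-Sepharose purification) was assayed spectrophotometrically at 30°C in 500 μl. kcat and Km came from initial steady-state rates.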

PER-2 beta-lactamase = biological target: T2, PER-2 beta-lactamase (Citrobacter freundii, UniProt A2RP81); test: Inhibition of Citrobacter freundii PER2 beta lactamase
T2 sequence (A2RP81 whole entry): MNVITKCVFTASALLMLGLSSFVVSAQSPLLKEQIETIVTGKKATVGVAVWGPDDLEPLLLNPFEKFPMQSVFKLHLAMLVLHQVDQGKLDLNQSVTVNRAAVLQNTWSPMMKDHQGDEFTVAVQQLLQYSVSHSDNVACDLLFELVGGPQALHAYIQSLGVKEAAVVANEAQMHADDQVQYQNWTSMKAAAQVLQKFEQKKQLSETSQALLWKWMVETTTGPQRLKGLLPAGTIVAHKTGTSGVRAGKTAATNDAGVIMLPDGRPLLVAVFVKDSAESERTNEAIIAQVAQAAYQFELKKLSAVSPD
Outline: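 Purified recombinant PER-2 was incubated with the drug plus 100 μM nitrocefin as reporter substrate in 500 μl at 30°C. Residual enzyme activity was read spectrophotometrically. Apparent Km values were derived as competitive inhibitor constants (Ki).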

| Compound | MIC (Citrobacter freundii) | MIC (Escherichia coli [1]) | MIC (Escherichia coli [2]) | Activity [3] | Ki (PER-2 beta-lactamase) |
| --- | --- | --- | --- | --- | --- |
| CO/N=C(\C(=O)N[C@@H]1C(=O)N2C(C(=O)[O-])=C(C[N+]3(C)CCCC3)CS[C@H]12)c1csc(N)n1 | 16 µg/mL (≈ 33.3 µM) | ≤ 0.063 µg/mL | 8 µg/mL (≈ 16.6 µM) | 3% |  |
| CC1(C)S[C@@H]2[C@H](NC(=O)Cc3ccccc3)C(=O)N2[C@H]1C(=O)O |  |  |  | 18% |  |
| CCN1CCN(C(=O)N[C@@H](C(=O)N[C@@H]2C(=O)N3C(C(=O)O)=C(CSc4nnnn4C)CS[C@H]23)c2ccc(O)cc2)C(=O)C1=O |  |  |  | 15% |  |
| CO/N=C(\C(=O)N[C@@H]1C(=O)N2C(C(=O)O)=C(COC(N)=O)CS[C@H]12)c1ccco1 |  |  |  | 45% |  |
| O=C(Cc1cccs1)N[C@@H]1C(=O)N2C(C(=O)O)=C(/C=C/c3ccc([N+](=O)[O-])cc3[N+](=O)[O-])CS[C@H]12 |  |  |  | 224% |  |
| CC1(C)S[C@@H]2[C@H](NC(=O)[C@H](N)c3ccccc3)C(=O)N2[C@H]1C(=O)O [AMPICILLIN] | > 512 µg/mL | 0.25 µg/mL (≈ 0.715 µM) | > 512 µg/mL | 49% |  |
| C[C@H]1[C@H](NC(=O)/C(=N\OC(C)(C)C(=O)O)c2csc(N)n2)C(=O)N1S(=O)(=O)O [AZTREONAM] | 256 µg/mL (≈ 588 µM) | ≤ 0.016 µg/mL | 256 µg/mL (≈ 588 µM) | 18% | 2 µM |
| CO/N=C(\C(=O)N[C@@H]1C(=O)N2C(C(=O)O)=C(COC(C)=O)CS[C@H]12)c1csc(N)n1 [CEFOTAXIME] | 64 µg/mL (≈ 141 µM) | ≤ 0.063 µg/mL | 64 µg/mL (≈ 141 µM) | 113% |  |
| CO[C@@]1(NC(=O)Cc2cccs2)C(=O)N2C(C(=O)O)=C(COC(N)=O)CS[C@@H]21 [CEFOXITIN] | 1 µg/mL (≈ 2.34 µM) | ≤ 0.063 µg/mL | 0.125 µg/mL (≈ 0.292 µM) | 18% | 0.14 µM |
